The record followed here is ChEMBL document CHEMBL4364287, “Enhanced Inhibition of Influenza A Virus Adhesion by Di- and Trivalent Hemagglutinin Inhibitors” (J Med Chem, 2019).

Series [1] is described as follows: Inhibition of sensor loaded biotinylated-LAMP1 binding to Influenza A virus (A/Netherlands/178/1995(H3N2)) H3 hemagglutinin expressed in Influenza virus WU95 in presence of NA inhibitor oseltamivir carboxylate by biolayer interferometric analysis. Put shortly:
(§1)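 OctetRed BLI: streptavidin sensors were saturated with biotinylated LAMP1 in PBS pH 7.4. They were dipped into WU95 (8 HAU, 2.5 × 10^8 particles per well) preincubated 4 h at room temperature with compound and 10 µM (end concentration) oseltamivir carboxylate. Initial binding rate was compared with a no-compound control.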

Series [2] has as its system Influenza A virus (A/Bilthoven/1761/1976(H3N2)). Nature of the series: Inhibition of sensor loaded biotinylated-LAMP1 binding to Influenza A virus (A/Bilthoven/1761/1976(H3N2)) H3 hemagglutinin expressed in Influenza virus VI75 at 3 uM in presence of NA inhibitor oseltamivir carboxylate by biolayer interferometric analysis. The method, boiled down:
(§2)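 BLI with streptavidin sensors loaded to saturation with biotinylated LAMP1 (PBS, pH 7.4). VI75 virus was preincubated 4 h at room temperature with 3 µM compound, without or with 10 µM oseltamivir carboxylate. Initial virus binding rate was compared with a compound-free control.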
Background: In BLI a coated tip is dipped into the sample, and binding shifts an interference pattern.

Series [3] concerns Influenza A virus (A/Netherlands/178/1995(H3N2)). The series is described as follows: Inhibition of sensor loaded biotinylated-LAMP1 binding to Influenza A virus (A/Netherlands/178/1995(H3N2)) H3 hemagglutinin expressed in Influenza virus WU95 at 3 uM in presence of NA inhibitor oseltamivir carboxylate by biolayer interferometric analysis. The method, boiled down:
as §1

The test system of series [4] is Influenza A virus (A/duck/Hunan/795/2002(H5N1)). The series is described as follows: Inhibition of sensor loaded biotinylated-LAMP1 binding to Influenza A virus (A/duck/Hunan/795/2002 (H5N1)) […] expressed in Influenza virus H5N1 by biolayer interferometric analysis relative to control.
Series [5] is described as follows: Inhibition of sensor loaded biotinylated-LAMP1 binding to Influenza A virus (A/Netherlands/602/2009(H1N1)) […] by biolayer interferometric analysis.
Series [6] relates to Influenza A virus (A/Bilthoven/1761/1976(H3N2)). The series is described as follows: Inhibition of sensor loaded biotinylated-LAMP1 binding to Influenza A virus (A/Bilthoven/1761/1976(H3N2)) H3 hemagglutinin expressed in Influenza virus VI75 at 3 uM by biolayer interferometric analysis. Put shortly: as §2
The test system of series [7] is Influenza A virus (A/Netherlands/178/1995(H3N2)). The series is described as follows: Potency index, ratio of compound 7 IC50 to test compound IC50 for inhibition of sensor loaded biotinylated-LAMP1 binding to Influenza A virus (A/Netherlands/178/1995(H3N2)) H3 hemagglutinin expressed in Influenza virus WU95.
The next series concerns MDCK-II. Nature of the series: Cytotoxicity against MDCK2 cells assessed as reduction in cell viability measured after 24 hrs by WST1 assay. The format is cell-based, Canis lupus familiaris. Conditions: dog. The method, boiled down: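 MDCK-II cells were incubated 24 h in Opti-mem with compounds at different concentrations. Cell number and viability were then read by WST-1 assay.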
(In general: Formazan colour is commonly taken as a measure of viable cells.)

The nature of series [8]: Inhibition of Influenza A virus (A/Netherlands/178/1995(H3N2)) H3 hemagglutinin expressed in Influenza virus WU95 assessed as reduction in human erythrocytes hemagglutination preincubated for 4 hrs followed by erythrocytes addition and measured after 2 hrs. Type of series: cell-based. The method, boiled down: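 Four hemagglutination units of virus were preincubated 4 h at room temperature with limiting compound dilutions in the presence of oseltamivir carboxylate. Then 0.5% (v/v) erythrocytes were added for 2 h at 4 °C. The lowest inhibiting concentration was recorded; two experiments were run in duplicate and means are reported.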

Series [9] deals with Influenza A virus (A/Netherlands/178/1995(H3N2)). Nature of the series: Potency index, ratio of compound 8 IC50 to test compound IC50 for Inhibition of Influenza A virus (A/Netherlands/178/1995(H3N2)) H3 hemagglutinin expressed in Influenza virus WU95 assessed as reduction in human erythrocytes hemagglutination. The format is cell-based.
In series [10] the test system is Influenza A virus. Nature of the series: Antiviral activity against Influenza A virus WU95 expressing Influenza A virus (A/Netherlands/178/1995(H3N2)) H3 hemagglutinin infected in MDCK2 cells assessed as reduction in virus-induced cytopathogenicity preincubated with virus for 4 hrs followed by cell infection and measured after 3 days by DAPI staining-based assay. The format is functional, organism-based. Put shortly: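 WU95 virus was preincubated 4 h at room temperature in Opti-mem with varying compound concentrations. It was then inoculated onto confluent MDCK-II cells at MOI 0.005 and held 3 days with 1 µg/ml TPCK-trypsin to allow multiple rounds of infection. Cells were fixed and DAPI-stained, and monolayers inspected visually; absence of stained cells was taken as cell killing.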
A general note: Damage to the host cells serves as the signal in cytopathic effect assays.

For series [11], the system named is Influenza A virus. Nature of the series: Antiviral activity against Influenza A virus WU95 expressing Influenza A virus (A/Netherlands/178/1995(H3N2)) H3 hemagglutinin infected in MDCK2 cells preincubated with virus for 4 hrs followed by cell infection and measured at 7 hrs post-infection by DAPI staining-based assay. Type of series: functional, organism-based. Put shortly:
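Single-cycle infection: WU95 in Opti-mem was preincubated 4 h at room temperature with varying compound concentrations. Confluent MDCK-II cells were inoculated in triplicate at MOI 0.005 and fixed at 7 h post-infection in methanol (−20 °C, 5 min). Cells were immunostained for nucleoprotein (HB65, Alexa 488 secondary), counterstained with DAPI, and infected cells per well were counted.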

Series [12] concerns Influenza A virus. The series is described as follows: Antiviral activity against Influenza A virus WU95 expressing Influenza A virus (A/Netherlands/178/1995(H3N2)) H3 hemagglutinin infected in MDCK2 cells at 30 nM preincubated with virus for 4 hrs followed by cell infection and measured after 2 hrs in presence of 20 nM NA inhibitor oseltamivir carboxylate by DAPI staining-based assay. Type of series: functional, organism-based. Put shortly:
(§3)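 WU95 was preincubated 4 h at room temperature in Opti-mem with or without 15 µM compound, ±10 µM oseltamivir carboxylate. The mixture was diluted 500-fold onto confluent MDCK-II for 2 h, giving end concentrations of 30 nM compound, 20 nM OC and MOI 0.01. Cells were washed, kept overnight at 37 °C with 10 nM bafilomycin, then fixed and nucleoprotein-immunostained.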

Series [13] has as its system Influenza A virus. The series is described as follows: Antiviral activity against Influenza A virus WU95 expressing Influenza A virus (A/Netherlands/178/1995(H3N2)) H3 hemagglutinin infected in MDCK2 cells at 30 nM preincubated with virus for 4 hrs followed by cell infection and measured after 2 hrs by DAPI staining-based assay. The format is functional, organism-based. Put shortly: as §3

Activity calls are given as the source filed them. The rule behind the calls is not given here.

The IC50 is the midpoint of a concentration-inhibition curve. The term Ki denotes a measure of affinity in units of concentration, obtained from inhibition or displacement. In the case of `CC(=O)N[C@H]1[C@H](O[C@H]2[C@@H](O)[C@@H](CO)O[C@@H](O[C@H]3[C@H](O)[C@@H](O)[C@H](n4cc(-c5ccc(-c6cn(CCCC(=O)Nc7cccc(-c8cc(-c9cccc(NC(=O)CCCn%10cc(-c%11ccc(-c%12cn([C@@H]%13O[C@H](CO)[C@@H](O[C@@H]%14O[C@H](CO)[C@H](O)[C@H](O[C@@H]%15O[C@H](CO)[C@@H](O[C@@H]%16O[C@H](CO[C@]%17(C(=O)O)C[C@H](O)[C@@H](NC(C)=O)[C@H]([C@H](O)[C@H](O)CO)O%17)[C@H](O)[C@H](O)[C@H]%16O)[C@H](O)[C@H]%15NC(C)=O)[C@H]%14O)[C@H](O)[C@H]%13O)nn%12)cc%11)nn%10)c9)cc(-c9cccc(NC(=O)CCCn%10cc(-c%11ccc(-c%12cn([C@@H]%13O[C@H](CO)[C@@H](O[C@@H]%14O[C@H](CO)[C@H](O)[C@H](O[C@@H]%15O[C@H](CO)[C@@H](O[C@@H]%16O[C@H](CO[C@]%17(C(=O)O)C[C@H](O)[C@@H](NC(C)=O)[C@H]([C@H](O)[C@H](O)CO)O%17)[C@H](O)[C@H](O)[C@H]%16O)[C@H](O)[C@H]%15NC(C)=O)[C@H]%14O)[C@H](O)[C@H]%13O)nn%12)cc%11)nn%10)c9)c8)c7)nn6)cc5)nn4)O[C@@H]3CO)[C@@H]2O)O[C@H](CO)[C@@H](O[C@@H]2O[C@H](CO[C@]3(C(=O)O)C[C@H](O)[C@@H](NC(C)=O)[C@H]([C@H](O)[C@H](O)CO)O3)[C@H](O)[C@H](O)[C@H]2O)[C@@H]1O`, the figures for the IC50 (in [1]; in [5]; with Influenza A virus [11]) were 0.71 µM, 2.7 µM and 4.4 µM, respectively. The inhibition entry in series [2], in [3] and in series [6] was “Active” in each case. In addition, the Imax in series [4] was 50%. In addition, the Ratio IC50 in series [7] is 428; in [9] it was 38. Moreover, the Activity result in the series with MDCK-II is “Non-Toxic”. Further, the Ki in series [8] stood at 9.4 µM. In the series with Influenza A virus [10], the result was Active.

Take `CC(=O)N[C@H]1[C@H](O[C@H]2[C@@H](O)[C@@H](CO)O[C@@H](O[C@H]3[C@H](O)[C@@H](O)[C@H](n4cc(-c5ccc(-c6cn(CCCC(=O)Nc7cccc(-c8cc(-c9cccc(NC(=O)CCCn%10cc(-c%11ccc(-c%12cn([C@@H]%13O[C@H](CO)[C@@H](O[C@@H]%14O[C@H](CO)[C@H](O)[C@H](O[C@@H]%15O[C@H](CO)[C@@H](O[C@@H]%16O[C@H](CO[C@]%17(C(=O)O)C[C@H](O)[C@@H](NC(C)=O)[C@H]([C@H](O)[C@H](O)CO)O%17)[C@H](O)[C@H](O)[C@H]%16O)[C@H](O)[C@H]%15NC(C)=O)[C@H]%14O)[C@H](O)[C@H]%13O)nn%12)cc%11)nn%10)c9)cc(-c9cccc(NC(=O)CCCn%10cc(-c%11ccc(-c%12cn([C@@H]%13O[C@H](CO)[C@@H](O[C@@H]%14O[C@H](CO)[C@H](O)[C@H](O[C@@H]%15O[C@H](CO)[C@@H](O[C@@H]%16O[C@H](CO[C@]%17(C(=O)O)C[C@H](O)[C@@H](NC(C)=O)[C@H]([C@H](O)[C@H](O)CO)O%17)[C@H](O)[C@H](O)[C@H]%16O)[C@H](O)[C@H]%15NC(C)=O)[C@H]%14O)[C@H](O)[C@H]%13O)nn%12)cc%11)nn%10)c9)c8)c7)nn6)cc5)nn4)O[C@@H]3CO)[C@@H]2O)O[C@H](CO)[C@@H](O[C@@H]2O[C@H](CO)[C@H](O)[C@H](O)[C@H]2O)[C@@H]1O`: the IC50 in series [1] came to 0.71 µM. Moreover, the inhibition entry in series [2], in series [3] and in series [6] was “Active” each time. The Ratio IC50 in series [7] was found to be 428; in series [9] it was 35. Further, the Ki in [8] came to 10.3 µM. In addition, the result with Influenza A virus [12] and in the series with Influenza A virus [13] was Active.
